Paper PMC6368478 (ACS infectious diseases, 2018)

Legend:
[1] = read-out: Counterscreen IC50; compound added after NaOH stop, 10-point titration
Summary of the method: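 Same reagents and protocol as the primary OMFP screen: Sts-1HP at 750 ng/mL final in 30 mM Tris HCl, 75 mM NaCl, 1 mM EDTA, 1 mM DTT; OMFP 50 μM final; 20 min at room temperature in the dark; stopped with NaOH (100 mM final). Test compound is added after the NaOH stop. Fluorescence read; 10-point 3-fold titration in triplicate. IC50 comes from a four-parameter sigmoidal fit with adjustable baseline.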

Sts-1HP [2] = molecular target: T1, Sts-1HP (Homo sapiens, UniProt Q8TF42); test: OMFP fluorescence phosphatase assay, 1,536-well HTS; format: biochemical; conditions: for Averaged Max. Response (%): LOPAC pilot screen, 5.8 μM nominal concentration, triplicate, OMFP substrate
T1 sequence (Q8TF42 384-647 limits assumed): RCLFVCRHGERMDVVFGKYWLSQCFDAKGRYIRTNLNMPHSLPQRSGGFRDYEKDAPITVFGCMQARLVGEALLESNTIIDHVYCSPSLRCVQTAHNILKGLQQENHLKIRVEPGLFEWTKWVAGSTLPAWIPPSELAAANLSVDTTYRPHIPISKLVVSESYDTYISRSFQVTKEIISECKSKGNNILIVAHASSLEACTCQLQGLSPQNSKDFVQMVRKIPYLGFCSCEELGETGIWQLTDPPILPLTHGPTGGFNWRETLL

Sts-1HP W494L = Sts-1HP W494L (Homo sapiens, UniProt Q8TF42, W505L); test: pNPP inhibition analysis of Sts-1HP mutant; format: biochemical
Sts-1HP W494L, sequence (Q8TF42 384-647 W505L): as the sequence (Q8TF42 384-647 limits assumed) above, with W122L counted along it
Summary of the method: (§1)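 Mutant Sts-1HP is expressed in E. coli BL21(DE3) and purified. Assay uses 20 mM Tris (pH 7.5), 150 mM NaCl, 5 mM MgCl2 and 1 mM βME with varying pNPP, following pNP release at 405 nm. Initial rates (<10% completion) are measured at several fixed inhibitor concentrations, with controls for compound optical interference, in triplicate. Ki is derived from Km in the presence of inhibitor via a Lineweaver-Burk competitive fit.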

Sts-1HP W494F = Sts-1HP W494F (Homo sapiens, UniProt Q8TF42, W505F); test: pNPP inhibition analysis of Sts-1HP mutant; format: biochemical
Sts-1HP W494F, sequence (Q8TF42 384-647 W505F): as the sequence (Q8TF42 384-647 limits assumed) above, with W122F counted along it
Summary of the method: as §1

Sts-1HP Y596L = Sts-1HP Y596L (Homo sapiens, UniProt Q8TF42, Y607L); test: pNPP inhibition analysis of Sts-1HP mutant; format: biochemical
Sts-1HP Y596L, sequence (Q8TF42 384-647 Y607L): as the sequence (Q8TF42 384-647 limits assumed) above, with Y224L counted along it
Summary of the method: as §1

Sts-1HP W494H = Sts-1HP W494H (Homo sapiens, UniProt Q8TF42, W505H); test: pNPP inhibition analysis of Sts-1HP mutant; format: biochemical
Sts-1HP W494H, sequence (Q8TF42 384-647 W505H): as the sequence (Q8TF42 384-647 limits assumed) above, with W122H counted along it
Summary of the method: as §1

Sts-1HP Y596F = Sts-1HP Y596F (Homo sapiens, UniProt Q8TF42, Y607F); test: pNPP inhibition analysis of Sts-1HP mutant; format: biochemical
Sts-1HP Y596F, sequence (Q8TF42 384-647 Y607F): as the sequence (Q8TF42 384-647 limits assumed) above, with Y224F counted along it
Summary of the method: as §1

PTP-1B = molecular target: T2, PTP-1B (Homo sapiens, UniProt P18031); test: pNPP inhibition analysis, selectivity; format: biochemical; conditions: for Selectivity: more active against Sts-1 than PTP1B: from Ki values, Table 4
T2 sequence (P18031 1-435): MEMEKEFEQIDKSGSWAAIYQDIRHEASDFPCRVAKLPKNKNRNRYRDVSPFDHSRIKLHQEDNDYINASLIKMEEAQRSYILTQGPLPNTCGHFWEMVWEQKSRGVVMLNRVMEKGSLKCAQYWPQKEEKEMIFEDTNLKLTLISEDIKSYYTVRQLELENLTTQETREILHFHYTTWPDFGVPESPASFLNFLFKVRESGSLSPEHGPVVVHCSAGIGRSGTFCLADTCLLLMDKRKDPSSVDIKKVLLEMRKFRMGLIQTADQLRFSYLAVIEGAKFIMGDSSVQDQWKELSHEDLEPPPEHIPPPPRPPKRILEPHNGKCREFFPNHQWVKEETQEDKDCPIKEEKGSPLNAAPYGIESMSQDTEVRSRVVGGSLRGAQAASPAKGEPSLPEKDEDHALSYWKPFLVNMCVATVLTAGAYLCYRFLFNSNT

Sts-1HP [3] = molecular target: T1, Sts-1HP; test: pNPP absorbance phosphatase assay, inhibition analysis; format: biochemical; conditions: for Ki Ratio: Ki of construct / Ki of wild-type Sts-1HP, wild-type; for Mode of inhibition: double reciprocal plots, several inhibitor concentrations
SHP1 = SHP1 (Homo sapiens, UniProt P29350); test: pNPP inhibition analysis, selectivity; format: biochemical; conditions: for Selectivity: more active against Sts-1 than SHP1: from Ki values, Table 4
SHP1, sequence (P29350 whole entry): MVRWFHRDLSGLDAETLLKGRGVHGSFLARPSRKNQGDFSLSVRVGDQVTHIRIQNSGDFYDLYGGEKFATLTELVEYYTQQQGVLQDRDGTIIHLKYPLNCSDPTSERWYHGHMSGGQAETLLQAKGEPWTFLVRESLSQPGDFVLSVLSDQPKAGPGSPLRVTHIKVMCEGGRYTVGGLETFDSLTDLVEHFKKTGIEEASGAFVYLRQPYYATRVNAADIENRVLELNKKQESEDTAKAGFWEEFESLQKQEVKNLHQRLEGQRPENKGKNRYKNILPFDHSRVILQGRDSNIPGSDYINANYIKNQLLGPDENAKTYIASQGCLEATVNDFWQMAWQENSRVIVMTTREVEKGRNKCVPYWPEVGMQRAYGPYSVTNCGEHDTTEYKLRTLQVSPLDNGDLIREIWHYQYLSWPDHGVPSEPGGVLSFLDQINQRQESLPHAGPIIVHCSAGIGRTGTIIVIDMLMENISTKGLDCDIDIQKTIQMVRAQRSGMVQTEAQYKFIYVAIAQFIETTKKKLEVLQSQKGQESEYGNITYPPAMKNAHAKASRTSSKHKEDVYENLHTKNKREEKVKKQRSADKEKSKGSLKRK

Sts-1 = conditions: cited from earlier work

| Compound | IC50 [1] | IC50 (Sts-1HP [2]) | Averaged Max. Response (%) (Sts-1HP [2]) | also measured |
| --- | --- | --- | --- | --- |
| C=C1c2c(Cl)ccc(O)c2C(=O)C2=C(O)[C@]3(O)C(=O)C(C(N)=O)=C(O)[C@@H](N(C)C)[C@@H]3[C@@H](O)[C@H]12 [Meclocycline] | > 14.5 µM | 1.8 µM | – | – |
| CN(N=O)c1ccc(O)c(O)c1 [Methyl-3,4-Dephostatin] | – | – | 46.07% | – |
| C[C@](N)(Cc1ccc(O)c(O)c1)C(=O)O [L-α-methyl DOPA] | – | – | 57.45% | – |
| COc1cc(-c2ccc(/N=N/c3ccc4c(S(=O)(=O)O)cc(S(=O)(=O)O)c(N)c4c3O)c(OC)c2)ccc1/N=N/c1ccc2c(S(=O)(=O)O)cc(S(=O)(=O)O)c(N)c2c1O [Chicago Sky Blue] | > 14.5 µM | 1 µM | – | – |
| CN(C)[C@@H]1C(O)=C(C(N)=O)C(=O)[C@@]2(O)C(O)=C3C(=O)c4c(O)cccc4[C@@](C)(O)[C@H]3[C@H](O)[C@@H]12 [Oxytetracyline] | > 14.5 µM | – | – | – |
| O=c1c(O)c(-c2ccc(O)cc2O)oc2cc(O)cc(O)c12 [Morin] | – | – | 44.94% | – |
| O=C(Nc1ccc(C(=O)Nc2ccc(C(=O)Nc3ccc(S(=O)(=O)O)c4cc(S(=O)(=O)O)cc(S(=O)(=O)O)c34)cc2)cc1)Nc1ccc(C(=O)Nc2ccc(C(=O)Nc3ccc(S(=O)(=O)O)c4cc(S(=O)(=O)O)cc(S(=O)(=O)O)c34)cc2)cc1 [NF-279] | > 29 µM | – | – | – |
| O=C(O)C1=CC(=C(c2ccc(O)c(C(=O)O)c2)c2ccc(O)c(C(=O)O)c2)C=CC1=O [Aurintricarboxylic Acid] | – | – | 89.95% | – |
| NC(Cc1cc(O)c(O)cc1O)C(=O)O (racemic) [6-Hydroxy-DL-DOPA] | – | – | 64.86% | – |
| C[C@H]1c2cccc(O)c2C(=O)C2=C(O)[C@]3(O)C(=O)C(C(N)=O)=C(O)[C@@H](N(C)C)[C@@H]3[C@@H](O)[C@@H]21 [Doxycycline] | > 14.5 µM | 4.1 µM | 45.03% | Ki (Sts-1HP W494L): 730 ± 40 µM; Ki (Sts-1HP W494F): 1420 ± 110 µM; Ki (Sts-1HP Y596L): 490 ± 50 µM; Ki (Sts-1HP W494H): 1480 ± 90 µM; Ki (Sts-1HP Y596F): 390 ± 40 µM; Selectivity: more active against Sts-1 than PTP1B (PTP-1B): more than 200 fold; Ki Doxycycline (PTP-1B; pNPP substrate): No Inhibition; Ki (Sts-1HP [3]): 99 ± 19 µM; Ki Ratio (Sts-1HP [3]): 1; Mode of inhibition (Sts-1HP [3]): competitive inhibition; Selectivity: more active against Sts-1 than SHP1 (SHP1): more than 200 fold; Ki Doxycycline (SHP1; pNPP substrate): No Inhibition |
| CN(C)[C@@H]1C(O)=C(C(N)=O)C(=O)[C@@]2(O)C(O)=C3C(=O)c4c(O)cccc4[C@@](C)(O)[C@H]3C[C@@H]12 [Tetracycline] | > 14.5 µM | 1.9 µM | – | Ki (Sts-1HP [3]): 199 ± 20 µM |
| Nc1c(S(=O)(=O)O)cc(Nc2ccc(Nc3nc(Cl)nc(Nc4cccc(S(=O)(=O)O)c4)n3)c(S(=O)(=O)O)c2)c2c1C(=O)c1ccccc1C2=O [Reactive Blue 2] | – | – | 58.99% | – |
| Cc1nc(N=Nc2cc(S(=O)(=O)O)c3cc([N+](=O)[O-])cc(S(=O)(=O)O)c3c2)c(COP(=O)(O)O)c(C=O)c1O [PPNDS] | > 29 µM | – | – | – |
| Nc1c(/N=N/c2ccc(-c3ccc(/N=N/c4cc(S(=O)(=O)O)c5ccccc5c4N)cc3)cc2)cc(S(=O)(=O)O)c2ccccc12 [Congo Red] | > 14.5 µM | 0.92 µM | – | Ki (Sts-1HP W494L): 1.46 ± 0.13 µM; Ki (Sts-1HP W494F): 1.42 ± 0.32 µM; Ki (Sts-1HP Y596L): 0.94 ± 0.05 µM; Ki (Sts-1HP W494H): 1.07 ± 0.03 µM; Ki (Sts-1HP Y596F): 0.23 ± 0.02 µM; Ki (PTP-1B): 1.47 ± 0.34 µM; Selectivity: more active against Sts-1 than PTP1B (PTP-1B): approximately 20 fold; Ki (Sts-1HP [3]): 0.079 ± 0.02 µM; Ki Ratio (Sts-1HP [3]): 1; Mode of inhibition (Sts-1HP [3]): competitive inhibition; Ki (SHP1): 3.88 ± 0.59 µM; Selectivity: more active against Sts-1 than SHP1 (SHP1): ~50 fold |
| O=c1cc(O)cc(/C=C/c2ccc(O)c(O)c2)o1 [Hispidin] | – | – | 44.44% | – |
| CN(N=O)c1cc(O)ccc1O [Dephostatin] | – | – | 43.47% | – |
| C=C1c2cccc(O)c2C(=O)C2=C(O)[C@]3(O)C(=O)C(C(N)=O)=C(O)[C@@H](N(C)C)[C@@H]3[C@@H](O)[C@H]12 [Methacycline] | > 14.5 µM | 0.67 µM | – | Ki (Sts-1HP [3]): 326 ± 35 µM |
| CN(C)c1ccc(O)c2c1C[C@H]1C[C@H]3[C@H](N(C)C)C(O)=C(C(N)=O)C(=O)[C@@]3(O)C(O)=C1C2=O [Minocycline] | – | – | 32.59% | – |
| O=C1C(=NNc2ccc(S(=O)(=O)O)cc2)C(c2ccc([N+](=O)[O-])cc2)=NN1c1ccccc1 [PHPS1, 4-[2-[1,5-dihydro-3-(4-nitrophenyl)-5-oxo-1-phenyl-4H-pyrazol-4-ylidene]hydrazinyl]-benzenesulfonic acid] | – | 17.6 µM | – | Ki (Sts-1): 1 µM |
| Cc1cc(-c2ccc(/N=N/c3ccc4c(S(=O)(=O)O)cc(S(=O)(=O)O)c(N)c4c3O)c(C)c2)ccc1/N=N/c1ccc2c(S(=O)(=O)O)cc(S(=O)(=O)O)c(N)c2c1O [Evans Blue] | 23.6 µM | 3.1 µM | – | Ki (Sts-1HP [3]): 0.39 ± 0.11 µM |
| CN(C)[C@@H]1C(O)=C(C(N)=O)C(=O)[C@@]2(O)C(O)=C3C(=O)c4c(O)ccc(Cl)c4[C@@H](O)[C@H]3C[C@@H]12 [Demeclocycline] | > 14.5 µM | 4.7 µM | – | – |
